Measurements pooled from the literature.
Protocols differ between the studies behind these lines.
Target: Serine/threonine-protein kinase Nek4 (NEK4, Homo sapiens, UniProt P51957)

CN1CC(Oc2cnc(C#N)cc2-c2ccn3nc(NC(=O)C4CC4)cc3c2)C1  inhibition (enzyme activity; inhibitor; 1 µM): 2%
CCCS(=O)(=O)Nc1ccc(F)c(C(=O)c2c[nH]c3ncc(-c4ccc(Cl)cc4)cc23)c1F  inhibition (enzyme activity; inhibitor; 1 µM): < 10%
COc1cc2ncnc(Nc3ccc(Oc4ccccc4)c(C)c3C)c2cc1OC  inhibition (enzyme activity; inhibitor; 1 µM): 2%
CC1=C(C#N)[C@@H](c2ccc3[nH]nc(C)c3c2)C(C#N)=C(c2ccc(Cl)cc2)N1  remaining binding (cell-free assay; competition with immobilised ligand; 1 µM): 90.1%
CC/C(=N\NC(=O)NCc1cccc(O)c1)c1ccc(O)c(C)c1O  inhibition (enzyme activity; inhibitor; 0.1 µM): -1.9%
c1ccc(CNc2nc(N3CCOc4ccccc43)nc3c2CCCC3)cc1  inhibition (target engagement in cells; inhibitor; chemoproteomics; 20 mM): -18.5%
CN(C)C1CCN(CC#Cc2nn(C3CCCC3)c3nc(NCc4ccccc4)ncc23)C1 (stereo not shown)  inhibition (enzyme activity; inhibitor; FRET; 1 µM): 8%
COc1ccc2c(c1)O[C@@H](c1ccc(OC)c(OC)c1)C[C@H]2NC(=O)C1(c2ccc3c(c2)OC(F)(F)O3)CC1  remaining binding (cell-free assay; competition with immobilised ligand; 1 µM): 75%
Clc1ccc(Nc2nnc(Cc3ccncc3)c3ccccc23)cc1  remaining signal (cell-free assay; 0.5 µM): 97.7%
CCCOc1ccc([C@H]2[C@H](C(=O)O)[C@@H](c3ccc4c(c3)OCO4)CN2CC(=O)Nc2c(CC)cccc2CC)cc1  remaining binding (cell-free assay; competition with immobilised ligand; 1 µM): 71%
O=C1Nc2ccc(Cl)cc2C1=Cc1cc(Cl)c(O)c(Cl)c1  remaining signal (cell-free assay; 0.5 µM): 88.2%
CCC(=O)N[C@@H]1CC[C@H](C(=O)N(C)c2ccc(-c3nc4ccccc4o3)cc2)C1  remaining binding (cell-free assay; competition with immobilised ligand; 1 µM): 95%
O=C(Nc1cnn(-c2csc(C(=O)NC3COC3)c2)c1)Nc1ccccc1Cl  remaining activity (enzyme activity; inhibitor; 5 µM): 109%
O=C1NC(=O)c2cc(Nc3ccc(F)cc3)c(Nc3ccc(F)cc3)cc21  remaining signal (cell-free assay; 0.5 µM): 107%
CC(C)(C)c1nc(-c2cccc(NS(=O)(=O)c3c(F)cccc3F)c2F)c(-c2ccnc(N)n2)s1  remaining activity (enzyme activity; inhibitor; radiometric; 1 µM): 92%
O=C(NCCCC1CCCCC1)c1ccc(CNC(=O)c2cnn(-c3ccccc3)c2C(F)(F)F)cc1  remaining binding (cell-free assay; competition with immobilised ligand; 0.1 µM): 100%
